The target of this test is PARP-1 (poly ADP-ribose polymerase) (Homo sapiens, UniProt P09874). Nature of the test: PARP-1 chemiluminescent assay kit. The test is classed as biochemical. The settings on record: read-out: % (inhibition at 21.35 μM). In outline:
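Human PARP-1 activity was measured with a chemiluminescent kit, run per the maker's protocol. PARP-1 incorporates biotinylated NAD into biotinyl-poly(ADP-ribose) on immobilized histone substrate. The biotinylated substrate was incubated with the test compound at several concentrations in assay buffer containing PARP-1 enzyme. The read-out was chemiluminescence.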

This is an account of results in publication PMC4281931 (Anticancer research, 2013).

Sequence of PARP-1 (poly ADP-ribose polymerase) (P09874 2-1014): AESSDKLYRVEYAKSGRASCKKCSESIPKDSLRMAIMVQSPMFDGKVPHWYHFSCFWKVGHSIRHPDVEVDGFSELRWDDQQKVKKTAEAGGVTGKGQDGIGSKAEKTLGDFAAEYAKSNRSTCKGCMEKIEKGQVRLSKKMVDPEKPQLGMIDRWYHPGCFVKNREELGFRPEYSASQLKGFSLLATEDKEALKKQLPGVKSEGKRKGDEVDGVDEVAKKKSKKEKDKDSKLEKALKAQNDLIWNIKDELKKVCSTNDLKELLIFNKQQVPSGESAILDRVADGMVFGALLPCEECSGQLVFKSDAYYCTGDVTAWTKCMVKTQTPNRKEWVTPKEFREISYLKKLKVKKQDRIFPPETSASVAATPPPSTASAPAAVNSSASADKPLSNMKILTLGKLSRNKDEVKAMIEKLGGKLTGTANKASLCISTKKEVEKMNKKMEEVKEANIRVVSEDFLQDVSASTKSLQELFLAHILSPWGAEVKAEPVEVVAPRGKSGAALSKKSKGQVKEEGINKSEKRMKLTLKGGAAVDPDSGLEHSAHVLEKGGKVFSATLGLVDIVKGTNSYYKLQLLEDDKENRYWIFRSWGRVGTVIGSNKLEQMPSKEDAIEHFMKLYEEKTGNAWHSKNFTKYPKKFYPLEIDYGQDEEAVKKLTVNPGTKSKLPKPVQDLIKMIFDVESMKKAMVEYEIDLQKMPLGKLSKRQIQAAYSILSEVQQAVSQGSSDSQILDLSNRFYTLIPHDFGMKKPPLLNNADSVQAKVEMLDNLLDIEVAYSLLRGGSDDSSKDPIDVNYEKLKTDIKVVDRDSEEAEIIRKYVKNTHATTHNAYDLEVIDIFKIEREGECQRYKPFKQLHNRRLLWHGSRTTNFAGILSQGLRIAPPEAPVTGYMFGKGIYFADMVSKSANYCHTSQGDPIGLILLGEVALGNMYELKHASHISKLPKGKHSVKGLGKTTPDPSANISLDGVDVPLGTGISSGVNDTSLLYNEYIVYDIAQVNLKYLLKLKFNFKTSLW

The term inhibition denotes how much of the control response was suppressed. Regarding `O=C1C[C@@H](c2ccccc2)Oc2c(Cc3ccccc3O)c(O)c(Cc3ccccc3O)c(O)c21` [dichamanetin], the inhibition at 21.35 µM was 96.2%.
